Experimental findings from paper PMC5508980 (Molecular nutrition & food research, 2017) are described below.

Common to all, as to type: biochemical
One test concerns the target T1, recombinant HDAC8 (Homo sapiens, UniProt Q9BY41).
T1 sequence (Q9BY41 1-377): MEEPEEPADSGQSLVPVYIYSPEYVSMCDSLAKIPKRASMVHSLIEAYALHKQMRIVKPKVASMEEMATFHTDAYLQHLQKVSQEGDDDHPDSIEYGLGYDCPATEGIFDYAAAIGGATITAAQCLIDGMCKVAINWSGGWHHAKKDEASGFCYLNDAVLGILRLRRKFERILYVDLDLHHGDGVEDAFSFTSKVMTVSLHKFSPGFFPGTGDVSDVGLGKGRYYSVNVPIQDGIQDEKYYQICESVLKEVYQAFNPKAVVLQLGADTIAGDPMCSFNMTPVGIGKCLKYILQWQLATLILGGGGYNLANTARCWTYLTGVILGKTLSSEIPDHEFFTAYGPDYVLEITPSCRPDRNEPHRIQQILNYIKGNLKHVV
The experiment in a line: Recombinant HDAC activity assay. The note with it: 2 h, read-out: % HDAC activity, Class I HDACs, 8.

The target of another test is recombinant HDAC3 (Homo sapiens, UniProt O15379). As to the kind of experiment: Recombinant HDAC activity assay. The note with it: 2 h, read-out: % HDAC activity, Class I HDACs, 3.
recombinant HDAC3, sequence (O15379 whole entry): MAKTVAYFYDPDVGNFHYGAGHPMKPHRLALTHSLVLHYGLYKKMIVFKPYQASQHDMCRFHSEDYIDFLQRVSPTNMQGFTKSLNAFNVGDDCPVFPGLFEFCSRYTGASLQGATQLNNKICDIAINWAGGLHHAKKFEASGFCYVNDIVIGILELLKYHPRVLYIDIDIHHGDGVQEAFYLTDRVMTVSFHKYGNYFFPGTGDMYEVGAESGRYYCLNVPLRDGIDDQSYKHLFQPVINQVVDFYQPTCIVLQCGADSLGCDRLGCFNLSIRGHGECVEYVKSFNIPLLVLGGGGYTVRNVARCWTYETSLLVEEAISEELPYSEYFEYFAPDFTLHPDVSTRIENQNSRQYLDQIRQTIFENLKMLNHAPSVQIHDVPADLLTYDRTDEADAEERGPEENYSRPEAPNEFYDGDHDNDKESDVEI
recombinant HDAC3, sequence (Q9Y618 395-489 partner limits assumed): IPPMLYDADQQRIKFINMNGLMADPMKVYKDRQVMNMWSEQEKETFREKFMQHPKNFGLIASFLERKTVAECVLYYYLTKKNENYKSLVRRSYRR
In the next test the target is recombinant HDAC2 (Homo sapiens, UniProt Q92769). As to the kind of experiment: Recombinant HDAC activity assay. The note with it: 2 h, read-out: % HDAC activity, Class I HDACs, 2.
recombinant HDAC2, sequence (Q92769 whole entry): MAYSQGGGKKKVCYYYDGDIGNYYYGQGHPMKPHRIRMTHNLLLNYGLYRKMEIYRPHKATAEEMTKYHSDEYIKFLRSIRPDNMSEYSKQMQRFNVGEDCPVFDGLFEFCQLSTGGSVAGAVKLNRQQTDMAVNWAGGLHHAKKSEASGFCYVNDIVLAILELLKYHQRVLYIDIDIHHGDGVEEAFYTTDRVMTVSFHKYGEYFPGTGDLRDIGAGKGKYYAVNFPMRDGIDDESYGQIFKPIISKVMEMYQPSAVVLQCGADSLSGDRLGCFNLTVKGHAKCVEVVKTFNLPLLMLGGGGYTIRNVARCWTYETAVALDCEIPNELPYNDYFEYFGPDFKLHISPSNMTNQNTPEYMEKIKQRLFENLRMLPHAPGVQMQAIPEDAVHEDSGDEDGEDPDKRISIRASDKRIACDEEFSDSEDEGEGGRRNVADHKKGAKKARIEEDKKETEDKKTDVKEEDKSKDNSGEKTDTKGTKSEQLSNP
The target in another test is T2, recombinant HDAC6 (Homo sapiens, UniProt Q9UBN7).
T2 sequence (Q9UBN7 1-1215): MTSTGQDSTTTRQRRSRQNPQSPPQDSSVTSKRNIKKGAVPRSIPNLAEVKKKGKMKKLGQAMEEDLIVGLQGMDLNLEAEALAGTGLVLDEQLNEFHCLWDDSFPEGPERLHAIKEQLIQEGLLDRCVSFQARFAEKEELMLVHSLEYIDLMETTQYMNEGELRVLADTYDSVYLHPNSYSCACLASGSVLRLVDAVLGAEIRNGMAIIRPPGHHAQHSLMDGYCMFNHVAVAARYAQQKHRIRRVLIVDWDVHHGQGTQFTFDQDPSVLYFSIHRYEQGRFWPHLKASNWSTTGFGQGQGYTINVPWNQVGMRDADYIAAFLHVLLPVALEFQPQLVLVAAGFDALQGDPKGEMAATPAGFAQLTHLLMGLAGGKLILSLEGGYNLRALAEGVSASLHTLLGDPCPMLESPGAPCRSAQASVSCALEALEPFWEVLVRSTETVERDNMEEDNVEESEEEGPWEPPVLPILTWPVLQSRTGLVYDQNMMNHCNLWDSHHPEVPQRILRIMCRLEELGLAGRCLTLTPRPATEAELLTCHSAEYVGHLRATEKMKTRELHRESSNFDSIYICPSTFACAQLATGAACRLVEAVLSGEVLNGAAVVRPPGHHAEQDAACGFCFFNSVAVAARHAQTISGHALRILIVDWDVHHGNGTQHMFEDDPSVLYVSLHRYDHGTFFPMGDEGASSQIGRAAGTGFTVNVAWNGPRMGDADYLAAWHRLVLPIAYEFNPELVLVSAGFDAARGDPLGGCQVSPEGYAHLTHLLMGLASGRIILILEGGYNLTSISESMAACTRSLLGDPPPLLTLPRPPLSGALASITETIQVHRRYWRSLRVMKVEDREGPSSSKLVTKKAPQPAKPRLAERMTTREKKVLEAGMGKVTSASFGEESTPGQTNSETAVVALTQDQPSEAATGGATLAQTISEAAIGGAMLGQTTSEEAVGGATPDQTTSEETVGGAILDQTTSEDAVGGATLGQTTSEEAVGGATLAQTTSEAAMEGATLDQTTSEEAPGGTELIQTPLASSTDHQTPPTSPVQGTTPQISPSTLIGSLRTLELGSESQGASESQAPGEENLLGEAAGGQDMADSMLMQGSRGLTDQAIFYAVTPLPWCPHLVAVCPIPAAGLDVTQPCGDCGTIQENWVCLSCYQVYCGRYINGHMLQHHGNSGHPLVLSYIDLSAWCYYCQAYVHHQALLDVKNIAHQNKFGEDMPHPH
The experiment in a line: Recombinant HDAC activity assay. The note with it: 2 h, read-out: % HDAC activity, Class IIb HDACs, 6.

The next test has as its target recombinant HDAC1 (Homo sapiens, UniProt Q13547). As to the kind of experiment: Recombinant HDAC activity assay. The note with it: 2 h, read-out: % HDAC activity, Class I HDACs, 1.
The target of the next test is T3, recombinant HDAC10 (Homo sapiens, UniProt Q969S8).
T3 sequence (Q969S8 1-669): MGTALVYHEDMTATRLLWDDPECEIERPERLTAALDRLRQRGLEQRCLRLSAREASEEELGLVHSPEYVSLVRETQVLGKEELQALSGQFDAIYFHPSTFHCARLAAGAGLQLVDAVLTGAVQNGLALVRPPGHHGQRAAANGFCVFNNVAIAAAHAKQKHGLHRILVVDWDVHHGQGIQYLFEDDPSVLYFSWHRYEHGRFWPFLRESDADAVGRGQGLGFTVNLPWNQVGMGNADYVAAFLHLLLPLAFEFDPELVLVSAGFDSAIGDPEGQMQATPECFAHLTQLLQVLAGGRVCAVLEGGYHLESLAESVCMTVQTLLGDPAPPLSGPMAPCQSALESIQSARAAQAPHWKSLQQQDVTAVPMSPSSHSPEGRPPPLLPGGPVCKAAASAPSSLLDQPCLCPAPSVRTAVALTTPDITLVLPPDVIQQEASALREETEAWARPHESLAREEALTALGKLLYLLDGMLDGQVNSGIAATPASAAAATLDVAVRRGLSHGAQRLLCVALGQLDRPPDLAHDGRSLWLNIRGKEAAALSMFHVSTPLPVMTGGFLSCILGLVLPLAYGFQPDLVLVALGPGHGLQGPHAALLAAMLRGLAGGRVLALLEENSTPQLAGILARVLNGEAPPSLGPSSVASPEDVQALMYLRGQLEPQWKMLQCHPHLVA
As to the kind of experiment: Recombinant HDAC activity assay. The note with it: 2 h, read-out: % HDAC activity, Class IIb HDACs, 10.

For the next test, the target named is recombinant HDAC9 (Homo sapiens, UniProt Q9UKV0). As to the kind of experiment: Recombinant HDAC activity assay. The note with it: 2 h, read-out: % HDAC activity, Class IIa HDACs, 9.
recombinant HDAC9, sequence (Q9UKV0 whole entry): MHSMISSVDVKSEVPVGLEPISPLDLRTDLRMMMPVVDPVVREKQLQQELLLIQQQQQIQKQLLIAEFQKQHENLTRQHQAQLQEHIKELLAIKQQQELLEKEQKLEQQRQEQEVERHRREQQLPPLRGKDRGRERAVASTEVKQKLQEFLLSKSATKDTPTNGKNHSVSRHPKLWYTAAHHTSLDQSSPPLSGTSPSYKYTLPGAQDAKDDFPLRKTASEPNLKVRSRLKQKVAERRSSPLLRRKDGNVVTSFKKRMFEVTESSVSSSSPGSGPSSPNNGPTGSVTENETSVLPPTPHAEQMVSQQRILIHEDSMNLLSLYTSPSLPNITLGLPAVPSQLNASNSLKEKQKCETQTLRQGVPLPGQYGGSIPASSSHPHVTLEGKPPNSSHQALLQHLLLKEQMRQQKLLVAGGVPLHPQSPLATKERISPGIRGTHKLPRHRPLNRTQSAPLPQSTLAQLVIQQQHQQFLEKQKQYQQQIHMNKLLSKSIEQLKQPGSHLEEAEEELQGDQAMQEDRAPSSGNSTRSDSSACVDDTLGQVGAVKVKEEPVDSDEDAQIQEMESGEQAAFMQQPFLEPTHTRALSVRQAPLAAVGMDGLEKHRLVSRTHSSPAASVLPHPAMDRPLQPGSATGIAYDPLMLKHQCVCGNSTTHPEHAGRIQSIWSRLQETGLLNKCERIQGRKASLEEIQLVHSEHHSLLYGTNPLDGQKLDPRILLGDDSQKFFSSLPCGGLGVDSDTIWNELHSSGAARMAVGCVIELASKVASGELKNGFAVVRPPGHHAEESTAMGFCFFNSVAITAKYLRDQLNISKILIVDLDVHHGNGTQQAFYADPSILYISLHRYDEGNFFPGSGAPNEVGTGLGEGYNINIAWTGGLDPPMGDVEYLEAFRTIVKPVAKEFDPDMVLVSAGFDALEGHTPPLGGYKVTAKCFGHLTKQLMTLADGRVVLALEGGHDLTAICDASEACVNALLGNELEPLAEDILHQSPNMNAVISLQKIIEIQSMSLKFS
For test [1], the system named is HDAC activity in bovine cardiac tissue. As to the kind of experiment: Natural product library screen with class-selective HDAC substrates. The note with it: 2 hours treatment. In a few lines: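 The screen covered 131 natural compounds against bovine cardiac tissue lysate at 30 µg protein/well in PBS (pH 7.4 lysis buffer with Triton X-100 and NaCl). Test compound for 2 h, then separate class I, IIa or IIb fluorogenic acyl-lysine-AMC substrates for 2 h at 37 °C. Developer (Triton X-100, 3 µM TSA, 0.75 mg/ml trypsin) for 20 min; fluorescence read at 360/460 nm.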

recombinant HDAC1, sequence (Q13547 whole entry): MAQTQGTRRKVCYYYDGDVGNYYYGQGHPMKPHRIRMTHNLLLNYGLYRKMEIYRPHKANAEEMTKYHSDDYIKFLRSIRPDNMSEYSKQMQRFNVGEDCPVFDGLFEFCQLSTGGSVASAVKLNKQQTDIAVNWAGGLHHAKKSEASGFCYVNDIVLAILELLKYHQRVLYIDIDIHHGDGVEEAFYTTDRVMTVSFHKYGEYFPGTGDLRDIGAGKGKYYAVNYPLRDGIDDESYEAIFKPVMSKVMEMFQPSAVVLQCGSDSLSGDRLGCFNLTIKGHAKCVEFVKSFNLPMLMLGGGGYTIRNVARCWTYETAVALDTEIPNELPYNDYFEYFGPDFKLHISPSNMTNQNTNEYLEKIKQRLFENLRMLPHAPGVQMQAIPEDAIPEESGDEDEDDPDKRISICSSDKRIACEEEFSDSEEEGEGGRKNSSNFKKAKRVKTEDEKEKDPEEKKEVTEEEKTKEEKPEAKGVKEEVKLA

For the compound `Cc1cc(O)c2c(c1)C(=O)c1cc(O)cc(O)c1C2=O` [Emodin], the remaining activity at 50 µM at recombinant HDAC8 turned out to be 32.3%; at recombinant HDAC3, 35.1%; on recombinant HDAC2, 35%; on recombinant HDAC6, 38.8%; on recombinant HDAC1 it was 35.8%; at recombinant HDAC10, 35.8%. Moreover, the remaining activity at 50 µM on recombinant HDAC9 was determined as 34.7%. Besides, the “catalytic HDAC activity across class I, IIa and IIb substrates, effect in words” value in test [1] is “dose-dependent pan-HDAC inhibition”.
